pIC50: −log10 of the molar value. Calls of active or inactive are those of the source. No cut-off for these calls is given here.
Experiments:
[1] = test system: A549; experiment: Cytotoxicity against human A549 cells assessed as cell growth inhibition after 48 hrs by microplate reader analysis; assay type: functional, cell-based; conditions: A549, 48 h
Procedure, shortened: (§1)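 Medium was RPMI-1640 for EBC-1, A549 and DU145, and DMEM for PC-3, SK-N-SH and K562. Both media had 10% heat-inactivated FBS plus penicillin/streptomycin; cells were kept at 37 °C, 5% CO2. Cells were seeded at 5000/well and given compound from DMSO stock (final 0.1% DMSO) for 48 h. Viability was read by WST-8 colorimetry, absorbance at 450 and 600 nm, and IC50 determined.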

[2] = test system: PC-3; experiment: Cytotoxicity against human PC3 cells assessed as cell growth inhibition after 48 hrs by microplate reader analysis; assay type: functional, cell-based; conditions: PC-3, 48 h; procedure, shortened: as §1
[3] = Cytotoxicity against human EBC1 cells assessed as cell growth inhibition after 48 hrs by microplate reader analysis; assay type: functional, cell-based; conditions: EBC-1, 48 h; procedure, shortened: as §1
[4] = test system: SK-N-SH; experiment: Cytotoxicity against human SK-N-SH cells assessed as cell growth inhibition after 48 hrs by microplate reader analysis; assay type: functional, cell-based; procedure, shortened: as §1
[5] = test system: K562; experiment: Cytotoxicity against human K562 cells assessed as cell growth inhibition after 48 hrs by microplate reader analysis; assay type: functional, cell-based; conditions: K562, 48 h; procedure, shortened: as §1
[6] = test system: A549; experiment: Downregulation of RABGAP1L gene expression in human A549 cells at 21 nM after 12 hrs by microarray analysis relative to control; assay type: functional
Procedure, shortened: (§2)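 A549 cells (RPMI-1640, 10% heat-inactivated FBS, penicillin/streptomycin, 37 °C, 5% CO2) seeded at 4 × 10^5 per 60 mm dish. Exposed 12 h to conjugate at 21, 26, 34 or 100 nM in medium with 0.1% DMSO, against 0.1% DMSO control. Whole-genome (~25 000 genes) expression profiled by microarray.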

[7] = test system: A549; experiment: Downregulation of NP_115632.1 gene expression in human A549 cells at 21 nM after 12 hrs by microarray analysis relative to control; assay type: functional
Procedure, shortened: (§3)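 A549 cells, 4 × 10^5 per 60 mm dish, were exposed to conjugate for 12 h in medium with 0.1% DMSO; vehicle control was 0.1% DMSO. Whole human genome (~25 000 genes) expression was profiled by microarray and expression compared with the control.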

[8] = test system: A549; experiment: Downregulation of Q8N570_HUMAN gene expression in human A549 cells at 21 nM after 12 hrs by microarray analysis relative to control; assay type: functional; procedure, shortened: as §2
[9] = test system: A549; experiment: Downregulation of RS29_HUMAN gene expression in human A549 cells at 21 nM after 12 hrs by microarray analysis relative to control; assay type: functional; procedure, shortened: as §2
[10] = test system: A549; experiment: Downregulation of FHIT gene expression in human A549 cells at 21 nM after 12 hrs by microarray analysis relative to control; assay type: functional; procedure, shortened: as §3
[11] = test system: DU-145; experiment: Cytotoxicity against human DU145 cells assessed as cell growth inhibition after 48 hrs by microplate reader analysis; assay type: functional, cell-based; conditions: DU-145, 48 h; procedure, shortened: as §1
[12] = test system: A549; experiment: Downregulation of SUPT3H gene expression in human A549 cells at 21 nM after 12 hrs by microarray analysis relative to control; assay type: functional; procedure, shortened: as §2
[13] = test system: A549; experiment: Downregulation of NBEA gene expression in human A549 cells at 21 nM after 12 hrs by microarray analysis relative to control; assay type: functional; procedure, shortened: as §3
[14] = test system: A549; experiment: Downregulation of SLC4A4 gene expression in human A549 cells at 21 nM after 12 hrs by microarray analysis relative to control; assay type: functional; procedure, shortened: as §2
[15] = test system: A549; experiment: Downregulation of MBD3L1 gene expression in human A549 cells at 21 nM after 12 hrs by microarray analysis relative to control; assay type: functional; procedure, shortened: as §3
[16] = test system: A549; experiment: Downregulation of NP_060463.1 gene expression in human A549 cells at 21 nM after 12 hrs by microarray analysis relative to control; assay type: functional; procedure, shortened: as §3
[17] = test system: A549; experiment: Downregulation of CPNE4 gene expression in human A549 cells at 21 nM after 12 hrs by microarray analysis relative to control; assay type: functional; procedure, shortened: as §3
[18] = test system: A549; experiment: Downregulation of PTPRK gene expression in human A549 cells at 21 nM after 12 hrs by microarray analysis relative to control; assay type: functional; procedure, shortened: as §2
[19] = test system: A549; experiment: Downregulation of GABRA3 gene expression in human A549 cells at 21 nM after 12 hrs by microarray analysis relative to control; assay type: functional; procedure, shortened: as §3
[20] = test system: A549; experiment: Downregulation of FMN2 gene expression in human A549 cells at 21 nM after 12 hrs by microarray analysis relative to control; assay type: functional; procedure, shortened: as §3
[21] = test system: A549; experiment: Downregulation of ACTG gene expression in human A549 cells at 21 nM after 12 hrs by microarray analysis relative to control; assay type: functional; procedure, shortened: as §3
[22] = test system: A549; experiment: Downregulation of SMYD3 gene expression in human A549 cells at 21 nM after 12 hrs by microarray analysis relative to control; assay type: functional; procedure, shortened: as §2
[23] = test system: A549; experiment: Downregulation of HECW2 gene expression in human A549 cells at 21 nM after 12 hrs by microarray analysis relative to control; assay type: functional; procedure, shortened: as §3
[24] = test system: A549; experiment: Downregulation of Q8NCR4 gene expression in human A549 cells at 21 nM after 12 hrs by microarray analysis relative to control; assay type: functional; procedure, shortened: as §2
[25] = test system: A549; experiment: Downregulation of Q5VY43 gene expression in human A549 cells at 21 nM after 12 hrs by microarray analysis relative to control; assay type: functional; procedure, shortened: as §2
[26] = test system: A549; experiment: Downregulation of SLC25A21 gene expression in human A549 cells at 21 nM after 12 hrs by microarray analysis relative to control; assay type: functional; procedure, shortened: as §2
[27] = test system: A549; experiment: Upregulation of HES2 gene expression in human A549 cells at 21 nM after 12 hrs by microarray analysis relative to control; assay type: functional
Procedure, shortened: (§4)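 4 ×10^5 A549 cells seeded per 60 mm dish and treated 12 h with conjugate (21, 26, 34 or 100 nM) in medium; control medium contained 0.1% DMSO, with conjugates added as 0.1% DMSO solutions. Whole human genome (~25 000 genes) expression profiled by microarray against the DMSO control. A549 culture: RPMI-1640 with 10% heat-inactivated FBS, penicillin/streptomycin, 37 °C, 5% CO2.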

[28] = test system: A549; experiment: Upregulation of Q6NTF7 gene expression in human A549 cells at 21 nM after 12 hrs by microarray analysis relative to control; assay type: functional; procedure, shortened: as §4
[29] = test system: A549; experiment: Upregulation of BTG2 gene expression in human A549 cells at 21 nM after 12 hrs by microarray analysis relative to control; assay type: functional; procedure, shortened: as §4
[30] = test system: A549; experiment: Upregulation of BBC3 gene expression in human A549 cells at 21 nM after 12 hrs by microarray analysis relative to control; assay type: functional; procedure, shortened: as §2
[31] = test system: A549; experiment: Upregulation of MDM2 gene expression in human A549 cells at 21 nM after 12 hrs by microarray analysis relative to control; assay type: functional; procedure, shortened: as §4
[32] = test system: A549; experiment: Upregulation of CST8 gene expression in human A549 cells at 21 nM after 12 hrs by microarray analysis relative to control; assay type: functional; procedure, shortened: as §4
[33] = test system: A549; experiment: Upregulation of CDKN1A gene expression in human A549 cells at 21 nM after 12 hrs by microarray analysis relative to control; assay type: functional; procedure, shortened: as §4
[34] = test system: A549; experiment: Upregulation of HCK gene expression in human A549 cells at 21 nM after 12 hrs by microarray analysis relative to control; assay type: functional; procedure, shortened: as §4
[35] = test system: A549; experiment: Upregulation of FDXR gene expression in human A549 cells at 21 nM after 12 hrs by microarray analysis relative to control; assay type: functional; procedure, shortened: as §4
[36] = test system: A549; experiment: Upregulation of BTNL3 gene expression in human A549 cells at 21 nM after 12 hrs by microarray analysis relative to control; assay type: functional; procedure, shortened: as §4
[37] = test system: Nucleic Acid; experiment: Induction of calf thymus DNA cleavage at 10 to 25 nM after 12 h by PAGE analysis; assay type: nucleic-acid assay; conditions: in the assay text read “208-bp PCR fragment DNA” for “calf thymus DNA”
Procedure, shortened: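 5′-Texas Red-labeled 208 bp PCR fragments alkylated in 5.0 mM sodium phosphate (pH 7.0) with 10% DMF, room temperature, 12 h. Quenched with calf thymus DNA and heated 95 °C for 5 min under neutral conditions. Recovered DNA in formamide loading dye, heated 95 °C 20 min, then run on 6% denaturing polyacrylamide gel with 6.0 M urea at 1.5 kV, 40 °C.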

## CC(=O)Nc1cc(C(=O)Nc2cn(C)c(C(=O)NCCC(=O)Nc3cn(C)c(C(=O)Nc4cc(C(=O)NCCCC(=O)Nc5cc(C(=O)Nc6cc(C(=O)Nc7cc(C(=O)Nc8ccc9[nH]c(C(=O)N%10CC(CCl)c%11c%10cc(O)c%10ccccc%11%10)cc9c8)n(C)c7)n(C)c6)n(C)c5)n(C)c4)n3)n2)n(C)c1 (racemic)
[1]
  pIC50: 7.67
[2]
  pIC50: 8.22
[3]
  pIC50: 7.47
[4]
  pIC50: 7.82
[5]
  pIC50: 8.11
[6]
  fold change (FC): 0.132
[7]
  fold change (FC): 0.154
[8]
  fold change (FC): 0.228
[9]
  fold change (FC): 0.234
[10]
  fold change (FC): 0.253
[11]
  pIC50: 8.48
[12]
  fold change (FC): 0.268
[13]
  fold change (FC): 0.274
[14]
  fold change (FC): 0.278
[15]
  fold change (FC): 0.294
[16]
  fold change (FC): 0.303
[17]
  fold change (FC): 0.314
[18]
  fold change (FC): 0.334
[19]
  fold change (FC): 0.343
[20]
  fold change (FC): 0.344
[21]
  fold change (FC): 0.345
[22]
  fold change (FC): 0.345
[23]
  fold change (FC): 0.346
[24]
  fold change (FC): 0.348
[25]
  fold change (FC): 0.354
[26]
  fold change (FC): 0.354
[27]
  fold change (FC): 10.6
[28]
  fold change (FC): 7
[29]
  fold change (FC): 6.7
[30]
  fold change (FC): 5.7
[31]
  fold change (FC): 5.4
[32]
  fold change (FC): 5.3
[33]
  fold change (FC): 5.2
[34]
  fold change (FC): 4.3
[35]
  fold change (FC): 2
[36]
  fold change (FC): 2
[37]
  Activity: Active
